pIC50: −log10 of the molar value.

The subject of data set [1] is Rattus norvegicus. Kind of data set: Drug metabolism in po dosed Sprague-Dawley CD rat passive anaphylaxis model assessed as 2-aminotropone level. The class given is ADME, organism-based. To be noted: in vivo.
The subject of data set [2] is Serum. The data set is described as follows: Drug metabolism in serum of Sprague-Dawley CD rat passive anaphylaxis model at 0.23 mmol/kg, iv. The class given is ADME, cell-free. In a few lines: (§1)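 Rats given an iv bolus of 0.23 mmol/kg. Serum separated by centrifugation and stored frozen. Drug-derived material in serum quantified over time by UV measurement of 2-aminotropone. For 14C-labelled ester (label in ethyl group or oxalyl carbonyls), radioactivity counted in 0.2 mL serum after tissue-solubiliser digestion and scintillation fluid addition.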

Data set [3] in a line: Inhibition of guinea pig lung PDE assessed as cyclic AMP level. Also on record: species or system Cavia porcellus. In a few lines: (§2)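 PDE from beef heart or guinea pig lung assayed by earlier-described methods; protein measured by Lowry method. IC50 taken from a plot of percent inhibition vs log inhibitor concentration, as the concentration giving 50% reduction in reaction velocity relative to uninhibited controls.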

For data set [4], the system named is Rattus norvegicus. The data set is described as follows: Antiallergic activity in Sprague-Dawley CD rat assessed as inhibition of passive anaphylaxis-induced hind paw edema at 3 mg/kg, po relative to control. The class given is functional. In a few lines: (§3)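 Passive anaphylaxis (reaginic antibody) induced in rat hind paw: serum with reaginic antibody injected into left hind paw; antigen given intravenously 24 h later. Paw volume measured by mercury displacement; activity read as inhibition of paw edema versus controls. Test compounds given ip or po. Inhibition of 35% or more considered significant by Student's t test (p < 0.05).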

The test system of data set [5] is Rattus norvegicus. The data set is described as follows: Antiallergic activity in Sprague-Dawley CD rat passive anaphylaxis model assessed as hind paw edema volume at 3 mg/kg, ip relative to control. The class given is functional. To be noted: route intraperitoneal. In a few lines:
as §3

In data set [6] the test system is Rattus norvegicus. The data set is described as follows: Antiallergic activity in Sprague-Dawley CD rat passive anaphylaxis model assessed as hind paw edema volume at 1 mg/kg, ip relative to control. The class given is functional. As to conditions: route intraperitoneal. In a few lines:
as §3

For data set [7], the system named is Rattus norvegicus. The data set is described as follows: Antiallergic activity in Sprague-Dawley CD rat assessed as inhibition of passive anaphylaxis-induced hind paw edema at 10 mg/kg, ip relative to control. The data set is classed as functional. As to conditions: route intraperitoneal. In a few lines:
as §3

Data set [8] has as its system Rattus norvegicus. Kind of data set: Antiallergic activity in Sprague-Dawley CD rat assessed as inhibition of passive anaphylaxis-induced hind paw edema at 100 mg/kg, po relative to control. The class given is functional. In a few lines:
as §3

Data set [9] concerns Serum. The data set is described as follows: Drug metabolism in serum of Sprague-Dawley CD rat passive anaphylaxis model assessed as 2-[(Carboxycarbonyl)amino]-2,4,6-cycloheptatrien-l-one level at 0.23 mmol/kg, iv. The data set is classed as ADME, cell-free. In a few lines:
as §1

In data set [10] the test system is Rattus norvegicus. The data set is described as follows: Antiallergic activity in Sprague-Dawley CD rat assessed as inhibition of passive anaphylaxis-induced hind paw edema at 10 mg/kg, po relative to control. The class given is functional. Put shortly:
as §3

In data set [11] the test system is Rattus norvegicus. Kind of data set: Antiallergic activity in Sprague-Dawley CD rat assessed as inhibition of passive anaphylaxis-induced hind paw edema at 3 mg/kg, ip relative to control. As to conditions: Rattus norvegicus, Sprague-Dawley CD, ip, route intraperitoneal. The data set is classed as functional. In a few lines:
as §3

In another data set the test system is Blood. The data set is described as follows: Drug metabolism in blood of Sprague-Dawley CD rat passive anaphylaxis model at 0.23 mmol/kg, iv. The class given is ADME, tissue-based. Put shortly: as §1
The test system of data set [12] is Serum. The data set is described as follows: Drug metabolism in serum of Sprague-Dawley CD rat passive anaphylaxis model assessed as 2-aminotropone level at 0.23 mmol/kg, iv. The data set is classed as ADME, cell-free. Put shortly: as §1
The species named for data set [13] is Cavia porcellus. The data set is described as follows: Stimulation of guinea pig lung adenylate cyclase activity at 1 x 10^-5 M after 15 mins relative to control.
For data set [14], the system named is Rattus norvegicus. Kind of data set: Antiallergic activity in Sprague-Dawley CD rat assessed as inhibition of passive anaphylaxis-induced hind paw edema at 30 mg/kg, ip relative to control. The data set is classed as functional. To be noted: route intraperitoneal. In a few lines: as §3
A short description of data set [15]: Inhibition of beef heart PDE assessed as cyclic AMP level. Details: species or system Bos taurus. In a few lines:
as §2

In data set [16] the test system is Rattus norvegicus. The data set is described as follows: Antiallergic activity in Sprague-Dawley CD rat passive anaphylaxis model assessed as hind paw edema volume at 3 mg/kg, po relative to control. The class given is functional. Put shortly:
as §3

The subject of data set [17] is Rattus norvegicus. The data set is described as follows: Antiallergic activity in Sprague-Dawley CD rat passive anaphylaxis model assessed as hind paw edema volume at 30 mg/kg, po relative to control. The data set is classed as functional. Put shortly: as §3
The species named for data set [18] is Cavia porcellus. The data set is described as follows: Stimulation of guinea pig lung adenylate cyclase activity at 1 x 10^-4 M after 15 mins relative to control.
Data set [19] concerns Rattus norvegicus. The data set is described as follows: Antiallergic activity in Sprague-Dawley CD rat passive anaphylaxis model assessed as hind paw edema volume at 10 mg/kg, ip relative to control. The class given is functional. To be noted: route intraperitoneal. Put shortly: as §3
The subject of data set [20] is Rattus norvegicus. Kind of data set: Antiallergic activity in Sprague-Dawley CD rat assessed as inhibition of passive anaphylaxis-induced hind paw edema at 1 mg/kg, ip relative to control. The data set is classed as functional. To be noted: route intraperitoneal. Put shortly: as §3
Data set [21] relates to Rattus norvegicus. The data set is described as follows: Antiallergic activity in Sprague-Dawley CD rat passive anaphylaxis model assessed as hind paw edema volume at 10 mg/kg, po relative to control. The class given is functional. Put shortly:
as §3

The subject of data set [22] is Rattus norvegicus. Kind of data set: Antiallergic activity in Sprague-Dawley CD rat assessed as inhibition of passive anaphylaxis-induced hind paw edema at 30 mg/kg, po relative to control. The data set is classed as functional. In a few lines: as §3
Data set [23] has as its system Rattus norvegicus. The data set is described as follows: Antiallergic activity in Sprague-Dawley CD rat assessed as inhibition of passive anaphylaxis-induced hind paw edema at 5 mg/kg, ip relative to control. The class given is functional. As to conditions: route intraperitoneal. In a few lines:
as §3

The subject of data set [24] is Rattus norvegicus. Kind of data set: Antiallergic activity in Sprague-Dawley CD rat assessed as inhibition of passive anaphylaxis-induced hind paw edema at 2 mg/kg, ip relative to control. As to conditions: route intraperitoneal. The data set is classed as functional. Put shortly:
as §3

For data set [25], the system named is Rattus norvegicus. The data set is described as follows: Antiallergic activity in Sprague-Dawley CD rat passive anaphylaxis model assessed as hind paw edema volume at 5 mg/kg, ip relative to control. The class given is functional. To be noted: route intraperitoneal. Put shortly: as §3
Data set [26] deals with Rattus norvegicus. The data set is described as follows: Antiallergic activity in Sprague-Dawley CD rat passive anaphylaxis model assessed as hind paw edema volume at 2 mg/kg, ip relative to control. The class given is functional. To be noted: route intraperitoneal. Put shortly:
as §3

[27] abbreviates: Rattus norvegicus, Sprague-Dawley CD, po.
[28] abbreviates: Rattus norvegicus, Sprague-Dawley CD, ip.

As usually defined, the pIC50 is the negative decadic logarithm of the IC50, by convention in mol/L. What is called inhibition in vivo is the share of the control response that was lost under treatment. For `CCOC(=O)C(=O)Nc1cccccc1=O`, the Drug metabolism entry with Rattus norvegicus [1] was “metabolite_detected”; in the data set on Serum [2], “metabolite_detected”; in the data set with Serum [9], “metabolite_detected”; in the data set on Blood, “metabolite_detected”; with Serum [12], “metabolite_notdetected”. Also, the pIC50 in [3] was 2.71; in data set [15], 2.82. Also, the inhibition in vivo at 3 mg/kg in the data set with Rattus norvegicus [4] (setting [27]) worked out at 50%; with Rattus norvegicus [11], 62%. Moreover, the Activity is 0.41 mL in the data set with Rattus norvegicus [5]; 0.95 mL with Rattus norvegicus [6]; 0% in the data set filed under Cavia porcellus [13]; 0.47 mL with Rattus norvegicus [16]; 0.17 mL with Rattus norvegicus [17]; 7% in the data set listed under Cavia porcellus [18]. Moreover, the Activity in the data set with Rattus norvegicus [19] worked out at 0.22 mL; with Rattus norvegicus [21], 0.24 mL. Also, the inhibition in vivo at 10 mg/kg with Rattus norvegicus [7] (setting [28]) was determined as 80%; in the data set on Rattus norvegicus [10] (setting [27]), 75%. Besides, the inhibition in vivo at 100 mg/kg with Rattus norvegicus [8] (setting [27]) was 91%. Also, the inhibition in vivo at 30 mg/kg came out at 84% with Rattus norvegicus [14] (setting [28]) and 79% in the data set on Rattus norvegicus [22] (setting [27]). Also, the inhibition in vivo at 1 mg/kg in the data set on Rattus norvegicus [20] was found to be 16%.

`O=C([O-])C(=O)Nc1cccccc1=O.[K+]`: the inhibition in vivo at 5 mg/kg with Rattus norvegicus [23] worked out at 46%. For the same molecule, the inhibition in vivo at 2 mg/kg with Rattus norvegicus [24] worked out at 46%. The pIC50 in [3] was 2.30; in [15], 2.29. The “inhibition (INH)” value in the data set on Rattus norvegicus [4] worked out at 35%; in the data set on Rattus norvegicus [7] it was 70%; in the data set on Rattus norvegicus [8], 68%; in the data set with Rattus norvegicus [10], 31%; with Rattus norvegicus [14], 75%; in the data set with Rattus norvegicus [22], 53%. In addition, the Activity in the data set on Rattus norvegicus [25] was 0.69 mL; in the data set with Rattus norvegicus [16], 0.61 mL; in the data set with Rattus norvegicus [17] it was 0.44 mL; with Rattus norvegicus [26], 0.69 mL; with Rattus norvegicus [19] it was 0.36 mL; in the data set on Rattus norvegicus [21], 0.66 mL.

The values above are taken from ChEMBL document CHEMBL3244005, “Troponoids. 3. Synthesis and antiallergy activity of N-troponyloxamic acid esters” (J Med Chem, 1979).
